Experimental findings from the RNAGym collection of RNA variant scans (doi:10.1126/science.aae0568) are described below.

Fewer inactive variants are shown than the library holds.

Sequences and labels used below:
B1: tRNA (parent)
chain: GUUCCGUUGGCGUAAUGGUAACGCGUCUCCCUCCUAAGGAGAAGACUGCGGGUUCGAGUCCCGUACGGAACG

The variants in this series derive from B1. Briefly: yeast fitness relative to wild type (ratio to wild type); higher = fitter; tRNA-Arg(CCU), competitive growth, 37 C, YPD. The method in brief: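 Gene amplicons from the start population and from each of six end populations were read by 100-nucleotide paired-end sequencing. Those end populations came from pooled Saccharomyces cerevisiae strains carrying tRNA-Arg(CCU) gene variants at the native locus, competed in YPD at 37°C for 24 hours. Fitness relative to wild type was worked out from changes in genotype frequencies. Genotypes needed ≥ 100 starting reads, and estimates < 0.5 were set to 0.5.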
Turning to GUUCUGUUGGCGUAAUGGUAACGCGUCUCGCUCCUAAGGAGAAGACUGCGCGUUCUAGUCCCGUACGGAACG [C5U C30G G51C G56U], the yeast fitness was not above 0.5.
Next, GUUCUGUUGGCGUAAUGGUAACGCGUCUCCGUCCUAAGGAGAAGACUGCGCGUUCGAGUCCCGUACGGAACG [C5U C31G G51C]: 0.572.
As to GUUCUGUUGGCGUAAUGGUAACGCGUCUCCCUACUAAGGAGAAGACUGCGGGUUUGAGUCCCGUACGGAACG [C5U C33A C55U], the yeast fitness is not above 0.5.
For GUUCUGUUGGCGUAAUGGUAACGCGUCUACCUCCUAAGGAGAAGCCUGCGGGUUCGAGUCCCGUACGGAACG [C5U C29A A45C], the yeast fitness is 0.669.
Consider GUUCUGUUGGCGUAAUGGUAACGCGUCUGACUCCUAAGGAGAAGACUGCGGGUUCGAGUCCCGGACGGCACG [C5U C29G C30A U64G A69C], for which the yeast fitness is not above 0.5.
Consider GUUCUGUUGGCGUAAUGGUAACGCGUCUCCUUCCUAAGGAGAAGAUUGCGAGUUCGAGUCCCGUACGGAACG [C5U C31U C46U G51A], for which the yeast fitness was determined as 0.69.
For GUUCUGUUGGCGUAAUGGUAACGCGUCUCUCUCCUAAGGAGAAGACUGGGGGUUCGAGUCCCGUACGGAACG [C5U C30U C49G], the yeast fitness amounted to 0.62.
As for GUUCUGUUGGCGUAAUGGUAACGCGUCUCGCUCCUAAGGAGAAGACUGCGGGUUCCAGUCCCGUACGGAACG [C5U C30G G56C], the figure is not above 0.5; as for GUUCUGUUGGCGUAAUGGUAACGCGUUUCCCUCCUAGGGCGAAGACAGCGGGUUCGAGUCCCGUACGGAACG [C5U C27U A37G A40C U47A], not above 0.5; as for GUUCUGUUGGCGUAAUGGUAACGCGUCUUCCUCCUAAGGAGAAGACUGCGGGUUCGAGUCCCGUACGGAACG [C5U C29U], 0.867.
Take GUUCUGUUGGCGUAAUGGUAACGCGUCUACCUCCUAAGGAGAAGACUGCGGGUUCGAGUCCCGUACGGAACG [C5U C29A]: the yeast fitness worked out at 0.569.
As for GUUCUGUUGGCGUAAUGGUAACGCGUCUCCGUCCUAAGGAGAAGACUGCGGGUUCGAGUCCCGUACGGAACG [C5U C31G], the figure is 0.918.
GUUCUGUUGGCGUAAUGGUAACGCGUCUCCCUGUUAACGAGAAGACAGCGGGUUCGAGUCCCGUACGGAACG [C5U C33G C34U G38C U47A]: the yeast fitness is not above 0.5.
Consider GUUCUGUUGGCGUAAUGGUAACGCGUCUCCCUACUCCGGAGAGGACUGCGGGUUCGAGUCCCGUACGGAACG [C5U C33A A36C A37C A43G], for which the yeast fitness is not above 0.5.
Turning to GUUCUGUUGGCGUAAUGGUAACGCGUCUCCGUGUUAAGGAGAAGACUGCGGGUUCGAGUCCCGUACGAAACG [C5U C31G C33G C34U G68A], the yeast fitness was 0.671.
As for GUUCUGUUGGCGUAAUGGUAACGCGUCUCACUCCUAAGGAGUAGACUGCGGGUUCGAGUCCCGUACGGAACG [C5U C30A A42U], the figure is 0.59.
Next, GUUCUGUUGGCGUAAUGGUAACGCGUCUCCAUCAUGAGGAGAAGACUGCGGGUUCGAGUCCCGUACGGAACG [C5U C31A C34A A36G]: not above 0.5; GUUCUGUUGGCGUAAUGGUAACGCGUCUGCCUCCUACGGAGAAGACUGUGGGUUCGAGUCCCGUAAGGAACG [C5U C29G A37C C49U C66A]: 0.627.
Turning to GUUCUGUUGGCGUAAUGGUAACGCGUUUCCCUCCUAAGGAGAAGACUGCGGGUUCGAGUCGCGUACGGAACG [C5U C27U C61G], the yeast fitness is not above 0.5.
Next, GUUCUGUUGGCGUAAUGGUAACGCGUCUUCCUCCUAAGGAGAAGCCUGCGGGUUCGAGUACCGUACGGAACG [C5U C29U A45C C60A]: not above 0.5; GUUCUGUUGGCGUAAUGGUAACGCGUCUCACUCCUAAGGAGAAGACUGCGGGUUCGAGUCCCGUCCGGAACG [C5U C30A A65C]: 0.703.
As for GUUCUGUUGGCGUAAUGGUAACGCGUCUCCUUCCUAAGGAGAAGACUGCAGGUCGGAGUCCCGUACGGAACG [C5U C31U G50A U54C C55G], the yeast fitness was not above 0.5.
For the variant GUUCUGUUGGCGUAAUGGUAACGCGUCUACCUCCGAAGGAGAAGAUUGCGGGUGCGAGUCCCGUACGGAACG [C5U C29A U35G C46U U54G], the yeast fitness is not above 0.5.
As for GUUCUGUUGGCGUAAUGGUAACGCGUCUCGCUCCUUAGGAGAAGACUGCGAAUUCGAGUCCCGGACGGAACG [C5U C30G A36U G51A G52A U64G], the figure is not above 0.5.
Next, GUUCUGUUGGCGUAAUGGUAACGCGUCUCCUUCCUAAGGAGAAGACUGCGGGUUCGAGUCACGUACGGAACG [C5U C31U C61A]: 0.552.
As for GUUCUGUUGGCGUAAUGGUAACGCGUCUUCCUCCUAAGGAGAAGACUGCGGGUUCGAGUCCCGUACGGUACG [C5U C29U A69U], the yeast fitness came to 0.72.
For the variant GUUCUGUUGGCGUAAUGGUAACGCGUCUGCCUCCUAAGGAGAAGACUGCGGGUUCGAGUCCCAUACGGAACG [C5U C29G G63A], the yeast fitness was not above 0.5.
As for GUUCUGUUGGCGUAAUGGUAACGCGUCUUCCUCCUAAGGAGAAGUCUGCGGGUUCGAGUCCCGUACGGAACG [C5U C29U A45U], the figure is 0.924; as for GUUCUGUUGGCGUAAUGGUAACGCGUUUCCCUCCUAAGGAGAAGACUACGGGUUCGAGUCCCGUACCGAACG [C5U C27U G48A G67C], not above 0.5.
Next, GUUCUGUUGGCGUAAUGGUAACGCGUCUCUCUCCUAGGGAGAAGACUGCGGGUUCGAGUCCCGUACGGAACG [C5U C30U A37G]: 0.64; GUUCUGUUGGCGUAAUGGUAACGCGUCUGCCUCCUAAGGAGAAGACUGUGGGUUCGAGUCCCGUACGGUACG [C5U C29G C49U A69U]: not above 0.5.
Consider GUUCUGUUGGCGUAAUGGUAACGCGUCUCCGUCCUAAGGAGAAGACUGCGGGUUCGAGUCCCGUACGCAACG [C5U C31G G68C], for which the yeast fitness came to 0.645.
Next, GUUCUGUUGGCGUAAUGGUAACGCGUCUGCCUCGUAAGGAGAAGACUGCGGGUUCGAGUCCCGUACGGAACG [C5U C29G C34G]: 0.542; GUUCUGUUGGCGUAAUGGUAACGCGUCUCCGUCCUAAGGAGAAGACUGCGGGUUCGAGUCCCGUAUGGAACG [C5U C31G C66U]: 0.736.
As for GUUCUGUUGGCGUAAUGGUAACGCGUCUCCCUGGUAAGGAGAAGAUUGCGGGUUCGAGUCCCGUACGGAACG [C5U C33G C34G C46U], the figure is not above 0.5.
As for GUUCUGUUGGCGUAAUGGUAACGCGUCUCCUUCCUAAGGAGAAGACUGCGGGUUCGAGUCCCGUACGCAACG [C5U C31U G68C], the figure is 0.653; as for GUUCUGUUGGCGUAAUGGUAACGCGUCUCCUUUGUAAGGCGAAGACUGCGGGUUCGAGUCCCAUACGGAACG [C5U C31U C33U C34G A40C G63A], not above 0.5.
Consider GUUCUGUUGGCGUAAUGGUAACGCGUCUCCGCCCUACGGAGAAGACUGCCGGUUCGAGUCCCGUACGGCACG [C5U C31G U32C A37C G50C A69C], for which the yeast fitness was not above 0.5.
